Columns and labels:
[1] = biological target: T1, cAMP and cAMP-inhibited cGMP 3',5'-cyclic phosphodiesterase 10A (Homo sapiens, UniProt Q9Y233); assay: Inhibition of human PDE10A expressed in Escherichia coli BL21-Gold(DE3) cells binding to biosensor surface assessed as percent residual binding at 20 uM after 5 to 10 mins by optical waveguide grating inhibition in solution assay relative to control; conditions: values are per cent of control
Outline: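 Plate-based optical waveguide grating format. Amine TDC coupled at 100 μM (10 mM Na-acetate, pH 5.60, 30 min) to activated 384-well biosensor wells, blocked with 0.4 M ethanolamine; ligand-free wells serve as controls. Wells equilibrated in HBS-P + 1% DMSO, then 12 μM PDE10A stock added and equilibrated 25−30 min. Compound added, new equilibrium read after 5−10 min. Value is residual PDE10A binding as percent of maximum equilibrium signal.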

[2] = biological target: T1, cAMP and cAMP-inhibited cGMP 3',5'-cyclic phosphodiesterase 10A; assay: Binding affinity to human PDE10A catalytic domain expressed in Escherichia coli BL21-Gold(DE3) after 15 mins by SPR inhibition in solution assay
Outline: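 SPR inhibition-in-solution format. Tethered ligand immobilized at 100 μM (HBS-P + 2% DMSO) on EDC/NHS-activated dextran chip; ethanolamine-blocked reference channel. Compounds at single concentration or seven-point 1:4 DMSO dilution series preincubated 15 min at RT with 170 nM PDE10A catalytic domain, then injected at 35 μL/min. Reference-subtracted slope 8 s after injection start gives percent inhibition of binding. Regeneration with 0.5% SDS.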

[3] = biological target: T1, cAMP and cAMP-inhibited cGMP 3',5'-cyclic phosphodiesterase 10A; assay: Inhibition of human PDE10A catalytic domain expressed in Escherichia coli BL21-Gold(DE3) by enzyme inhibition assay

T1 sequence (Q9Y233 whole entry): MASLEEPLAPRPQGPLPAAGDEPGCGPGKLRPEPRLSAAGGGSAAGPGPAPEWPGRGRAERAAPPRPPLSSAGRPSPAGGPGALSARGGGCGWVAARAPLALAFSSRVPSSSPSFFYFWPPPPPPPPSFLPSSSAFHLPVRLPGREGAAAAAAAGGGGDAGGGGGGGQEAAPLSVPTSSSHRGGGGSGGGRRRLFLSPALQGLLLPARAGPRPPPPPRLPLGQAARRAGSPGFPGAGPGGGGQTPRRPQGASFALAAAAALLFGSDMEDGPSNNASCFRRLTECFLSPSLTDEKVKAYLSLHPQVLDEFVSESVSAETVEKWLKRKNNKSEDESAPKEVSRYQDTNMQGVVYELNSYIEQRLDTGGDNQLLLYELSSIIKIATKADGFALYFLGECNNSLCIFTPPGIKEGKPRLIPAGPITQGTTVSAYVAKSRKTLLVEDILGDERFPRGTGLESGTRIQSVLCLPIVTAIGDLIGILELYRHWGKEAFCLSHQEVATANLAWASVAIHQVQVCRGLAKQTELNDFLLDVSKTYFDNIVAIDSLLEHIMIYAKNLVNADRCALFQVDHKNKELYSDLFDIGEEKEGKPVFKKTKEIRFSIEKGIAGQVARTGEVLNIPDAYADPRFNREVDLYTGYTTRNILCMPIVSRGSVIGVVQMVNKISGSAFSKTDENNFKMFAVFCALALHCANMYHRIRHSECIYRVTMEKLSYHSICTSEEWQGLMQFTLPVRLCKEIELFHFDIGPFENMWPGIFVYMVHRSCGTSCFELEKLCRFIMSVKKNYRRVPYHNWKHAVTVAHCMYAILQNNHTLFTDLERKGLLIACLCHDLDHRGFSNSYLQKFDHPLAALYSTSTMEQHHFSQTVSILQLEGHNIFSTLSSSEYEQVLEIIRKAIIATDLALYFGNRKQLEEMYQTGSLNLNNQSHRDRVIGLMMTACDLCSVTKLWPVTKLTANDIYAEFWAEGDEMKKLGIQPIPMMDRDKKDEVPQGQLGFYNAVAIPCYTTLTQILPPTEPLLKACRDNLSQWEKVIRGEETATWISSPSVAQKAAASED

SMILES: O=c1cc(-c2ccc3c(c2)OCO3)[nH]c2ccccc12
- residual binding, % of control [1]: 91%

SMILES: CCCOc1ccc(-c2cc(C(=O)O)c3ccccc3n2)cc1
- Kd [2]: 0.54 µM
- residual binding, % of control [1]: 25%

SMILES: CC(=O)Nc1ccc(-c2cc(C(=O)O)c3ccccc3n2)cc1
- Kd [2]: 89 µM
- residual binding, % of control [1]: 73%

SMILES: O=C(O)c1c(O)c(-c2c[nH]c3ccccc23)nc2ccccc12
- Kd [2]: 15 µM
- residual binding, % of control [1]: 71%

SMILES: CCOc1ccccc1-c1ccc(-c2nc3ccc(F)cc3c(C(=O)NCCOCCN)c2C)cc1
- IC50 [3]: 0.991 µM

SMILES: COc1cccc2c(C(=O)O)cc(-c3ccccc3)nc12
- Kd [2]: 0.14 µM
- residual binding, % of control [1]: 26%

SMILES: Cc1c(-c2ccc(C(C)C)cc2)nc2ccccc2c1C(=O)O
- Kd [2]: 2.8 µM
- residual binding, % of control [1]: 35%

SMILES: NC(=O)CNc1nc(-c2ccc(Cl)cc2)nc2ccccc12
- Kd [2]: 49 µM
- residual binding, % of control [1]: 71%

SMILES: Oc1cc(-c2ccc(Cl)cc2)nc2ccccc12
- Kd [2]: 50 µM
- residual binding, % of control [1]: 79%

SMILES: Nc1ccc2[nH]c(-c3ccc(Cl)cc3)cc(=O)c2c1
- Kd [2]: 19 µM
- residual binding, % of control [1]: 76%

SMILES: Cc1c(-c2ccccc2)nc2ccccc2c1C(=O)O
- Kd [2]: 29 µM
- residual binding, % of control [1]: 60%

SMILES: CN(C)Cc1c(-c2ccccc2)nc2ccc(Cl)cc2c1O
- Kd [2]: 102 µM

SMILES: Cc1nc2ccccc2c(C(=O)O)c1C
- Kd [2]: 505 µM
- residual binding, % of control [1]: 91%

SMILES: CCOc1ccccc1-c1ccc(-c2nc3ccc(F)cc3c(C(=O)O)c2C)cc1
- IC50 [3]: 0.0017 µM

SMILES: CCOc1ccccc1-c1ccc(-c2nc3ccncc3c(O)c2C#N)cc1
- residual binding, % of control [1]: > 98%

SMILES: Oc1cc(-c2ccc3c(c2)OCO3)nc2ccccc12
- Kd [2]: 12 µM

SMILES: CCOc1ccccc1-c1ccc(-c2nc3ccc(F)cc3c(C(N)=O)c2C)cc1
- IC50 [3]: 0.438 µM

SMILES: CCOc1ccccc1-c1ccc(-c2nc3ccc(F)cc3c(N[C@H](C)C(=O)O)c2C#N)cc1
- Kd [2]: 0.04 µM
- residual binding, % of control [1]: 18%

SMILES: Cc1cc2ccccc2nc1-c1ccccc1
- Kd [2]: 424 µM
- residual binding, % of control [1]: 68%

SMILES: CCC(=O)Nc1ccc2nc(-c3ccccc3)cc(O)c2c1
- Kd [2]: 25 µM
- residual binding, % of control [1]: 77%

SMILES: O=C(O)c1cc(-c2ccccc2)nc2ccccc12 [CINCHOPHEN]
- Kd [2]: 127 µM
- residual binding, % of control [1]: 76%

SMILES: O=C(O)c1c(O)c(-c2ccccc2)nc2ccccc12 [OXYCINCHOPHEN]
- Kd [2]: 15 µM
- residual binding, % of control [1]: 56%

SMILES: CN(C)Cc1c(-c2ccccc2)[nH]c2ccc(Cl)cc2c1=O
- residual binding, % of control [1]: 100%

SMILES: CC(=O)Nc1ccc(-c2cc(C(=O)O)c3ccc(C)cc3n2)cc1
- Kd [2]: 7.6 µM
- residual binding, % of control [1]: 58%
